Source: paper PMC4512239 (Clinical cancer research : an official journal of the …, 2015)

Columns and labels:
Format in all cases: in vivo, human
p-4EBP1 in PBMNCs = test: p-4EBP1 in peripheral blood mononuclear cells by flow cytometry
p-AKT (S473) in PRP = test: p-AKT in platelet-rich plasma by Meso Scale Discovery immunoassay
p-S6 = p-S6 immunohistochemistry in pre- and post-treatment tumor biopsies; conditions: 50 mg BD, post-treatment vs pre-treatment, mean H score
Outline: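 Paired tumor biopsies taken before treatment and on days 8-15 of continuous oral twice-daily dosing, in a subset of expansion-cohort patients with advanced solid tumors. Patients fasted (water allowed) 2 h before and 1 h after each dose. Markers were scored by immunohistochemistry on post-treatment versus pre-treatment samples.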

SUVmax of tumors = test: FDG PET scans at baseline and day 8; conditions: Part B, 50 mg BD, paired FDG PET scans
[1] = 50 mg, 24 hours (12 hours after the 2nd BD dose)

`CNC(=O)c1cccc(-c2ccc3c(N4CCOC[C@@H]4C)nc(N4CCOC[C@@H]4C)nc3n2)c1` [AZD2014] was tested, and the “mean % change from baseline in p-4EBP1” value (p-4EBP1 in PBMNCs; [1]) was −21%, the “mean % change from baseline in p-4EBP1” value (p-4EBP1 in PBMNCs; single 50 mg dose, 6-8 hours) was roughly −41% and the “mean % change from baseline in p-AKT” value (p-AKT (S473) in PRP; [1]) was −2%. The “mean % change from baseline in p-AKT” value (p-AKT (S473) in PRP; single 50 mg dose, 6-8 hours) was −37%, the “mean % change from baseline in p-AKT” value (p-AKT (S473) in PRP; single 50 mg dose, 2 hours) was −62% and the “evaluable paired biopsy samples with a reduction of p-S6 levels” value (p-S6) was 8/8. The “patients attaining a partial response (30% reduction in SUVmax)” value (SUVmax of tumors) was 3/11 and the “patients with a reduction of SUVmax” value (SUVmax of tumors) was 8/11.
